The record followed here is ChEMBL document CHEMBL3091279, “Discovery and SAR studies of methionine-proline anilides as dengue virus NS2B-NS3 protease inhibitors” (Bioorg Med Chem Lett, 2013).

What is called Ki is a measure of affinity in units of concentration, obtained from inhibition or displacement.

SMILES strings stand for the structures. Structures can show the parent of a compound that is named as a salt. The source made the active and inactive calls. No cut-off for these calls is given here. Non-standard residues stand in square brackets, D forms with d. Residues, ends and D or L forms follow the SMILES beside them. *: point of attachment. Pbf = Cc1c(C)c(S(=O)(=O)*)c(C)c2c1OC(C)(C)C2; Met(O2) = CS(=O)(=O)CC[C@H](N)C(=O)O; Met(O) = CS(=O)CC[C@H](N)C(=O)O; pNA = O=[N+]([O-])c1ccc(N*)cc1; Boc = CC(C)(C)OC(=O)*; NHBn = c1ccc(CN*)cc1; Tfa = O=C(C(F)(F)F)*; NHPh = c1ccc(N*)cc1

The subject of assay [1] is dengue virus type 2. As to the kind of experiment: Inhibition of Dengue virus serotype 2 NS2B-NS3 protease using benzoyl-Nle-Lys-Arg-Arg-AMC as substrate assessed as remaining activity at 20 uM incubated for 3 mins followed by substrate addition by fluorescence spectrophotometric analysis relative to control. In a few lines:
(§1)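 DENV2 NS2B-NS3 protease expressed from a plasmid. Enzyme preincubated with inhibitor 3 min, then Bz-Nle-Lys-Arg-Arg-AMC (33 or 66 µM) added. Remaining activity read by fluorescence, ex 356/em 438 nm. Triplicate averages. Ki from Dixon plot (1/v vs inhibitor) at the two substrate levels.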

Assay [2] concerns dengue virus type 2. As to the kind of experiment: Inhibition of Dengue virus serotype 2 NS2B-NS3 protease using benzoyl-Nle-Lys-Arg-Arg-AMC as substrate assessed as remaining activity at 200 uM incubated for 3 mins followed by substrate addition by fluorescence spectrophotometric analysis relative to control. In a few lines: as §1
A short description of assay [3]: Competitive inhibition of Dengue virus serotype 2 NS2B-NS3 protease using benzoyl-Nle-Lys-Arg-Arg-AMC as substrate by Dixon plot analysis. On the set-up: species or system dengue virus type 2. In a few lines:
as §1

The subject of assay [4] is dengue virus type 2. In words: Inhibition of Dengue virus serotype 2 NS2B-NS3 protease using benzoyl-Nle-Lys-Arg-Arg-AMC as substrate assessed as remaining activity at 15 uM incubated for 3 mins followed by substrate addition by fluorescence spectrophotometric analysis relative to control. In a few lines:
as §1

Assay [5] relates to dengue virus type 2. In words: Inhibition of Dengue virus serotype 2 NS2B-NS3 protease using benzoyl-Nle-Lys-Arg-Arg-AMC as substrate assessed as fluorescence changes after 0.2 to 1 min by fluorescence spectrophotometric analysis. In a few lines: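 Fluorescence interference check. Fluorescence change over time followed in three parallel runs at 37 °C in pH 9.0 Tris buffer: NS2B-NS3 with inhibitor, NS2B-NS3 with Bz-Nle-Lys-Arg-Arg-AMC, and NS2B-NS3 with substrate plus inhibitor. Read at ex 356/em 438 nm.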

`CSCC[C@H](N)C(=O)N1CCC[C@H]1C(=O)Nc1cccc([N+](=O)[O-])c1`: the Activity in assay [1] was 37%.
On to `CSCC[C@H](N)C(=O)N1CCC[C@H]1C(=O)Nc1ccccc1` (H-Met-Pro-NHPh), for which the Activity in assay [2] came out at 60%.
With `CC(C)(C)OC(=O)N[C@@H](Cc1ccccc1)C(=O)N1CCC[C@H]1C(=O)Nc1ccc([N+](=O)[O-])cc1` (Boc-Phe-Pro-pNA), the Activity in assay [2] stood at 25%.
`CSCC[C@H](N)C(=O)N1CCC[C@H]1C(=O)Nc1ccc([N+](=O)[O-])cc1` registered a Ki in assay [3] of 4.9 µM. Besides, the Activity in assay [4] stood at 31%.
Consider `Cc1c(C)c(S(=O)(=O)NC(=N)NCCC[C@H](N)C(=O)N2CCC[C@H]2C(=O)Nc2ccc([N+](=O)[O-])cc2)c(C)c2c1OC(C)(C)C2` (H-Arg(Pbf)-Pro-pNA), for which the Activity in assay [1] is 106%.
Take `CSCC[C@H](N)C(=O)N1CCC[C@H]1C(=O)NCc1ccc([N+](=O)[O-])cc1`: the Activity in assay [2] was determined as 36%.
For `CSCC[C@H](NCc1ccc([N+](=O)[O-])cc1)C(=O)N1CCC[C@H]1C(=O)Nc1ccc([N+](=O)[O-])cc1`, the Activity in assay [1] turned out to be 38%.
As for `CSCC[C@H](NC(=O)C(F)(F)F)C(=O)N1CCC[C@H]1C(=O)Nc1ccc([N+](=O)[O-])cc1` (Tfa-Met-Pro-pNA), the Activity in assay [4] came to 54%.
Regarding `CS(=O)(=O)CC[C@H](N)C(=O)N1CCC[C@H]1C(=O)Nc1ccc([N+](=O)[O-])cc1` (H-[Met(O2)]-Pro-pNA), the Activity in assay [1] is 103%.
The same measure, in the same setting: the result for `C[S+]([O-])CC[C@H](N)C(=O)N1CCC[C@H]1C(=O)Nc1ccc([N+](=O)[O-])cc1` (stereo partly specified) (H-[Met(O)]-Pro-pNA) reads 99%; that for `Cc1c(C)c(S(=O)(=O)NC(=N)NCCC[C@H](NC(=O)OC(C)(C)C)C(=O)N2CCC[C@H]2C(=O)Nc2ccc([N+](=O)[O-])cc2)c(C)c2c1OC(C)(C)C2` (Boc-Arg(Pbf)-Pro-pNA), 90%.
As for `CSCC[C@H](N)C(=O)N1CCC[C@H]1C(=O)NCc1ccccc1` (H-Met-Pro-NHBn), the Activity in assay [4] was found to be 58%.
Consider `COc1ccc(CN[C@@H](CCSC)C(=O)N2CCC[C@H]2C(=O)Nc2ccc([N+](=O)[O-])cc2)cc1`, for which, in assay [1], the Activity is 90%.
Regarding `N[C@@H](Cc1ccccc1)C(=O)N1CCC[C@H]1C(=O)Nc1ccc([N+](=O)[O-])cc1` (H-Phe-Pro-pNA), the Activity in assay [2] was found to be 31%.
For `CSCC[C@H](N)C(=O)N1CCC[C@@H]1C(=O)Nc1ccc([N+](=O)[O-])cc1`, in assay [1], the Activity was 71%.
The same measure, in the same setting: the result for `CSCC[C@H](N)C(=O)N1CCC[C@H]1C(=O)Nc1ccccc1[N+](=O)[O-]` reads 96%.
For the compound `CSCC[C@H](NC(=O)OC(C)(C)C)C(=O)N1CCC[C@H]1C(=O)Nc1ccc([N+](=O)[O-])cc1` (Boc-Met-Pro-pNA), the Ki in assay [3] is 10.5 µM. Also, the Activity in assay [4] worked out at 45%. The inhibition result in assay [5] is “Active”.
For `N=C(N)NCCC[C@H](N)C(=O)N1CCC[C@H]1C(=O)Nc1ccc([N+](=O)[O-])cc1` (H-Arg-Pro-pNA), the Activity in assay [1] was found to be 93%.
